What was measured:
[1] = target: Bifunctional dihydrofolate reductase-thymidylate synthase (Plasmodium falciparum (isolate K1 / Thailand), UniProt P13922); experiment: Inhibition of the wild-type dihydrofolate reductase (DHFR)
How it was run: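 Assay at 25 °C: 50 mM TES pH 7.0, 75 mM β-mercaptoethanol, 1 mg/mL BSA, 100 µM H2folate and 100 µM NADPH. NADPH oxidation followed at 340 nm. Ki derived from IC50 as Ki(1+[S]/Km), assuming competitive inhibition.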

[2] = Antiplasmodial activity IC50 against Plasmodium falciparum K1CB1 DHFR double-mutant ([…])

Bifunctional dihydrofolate reductase-thymidylate synthase, sequence (P13922 whole entry): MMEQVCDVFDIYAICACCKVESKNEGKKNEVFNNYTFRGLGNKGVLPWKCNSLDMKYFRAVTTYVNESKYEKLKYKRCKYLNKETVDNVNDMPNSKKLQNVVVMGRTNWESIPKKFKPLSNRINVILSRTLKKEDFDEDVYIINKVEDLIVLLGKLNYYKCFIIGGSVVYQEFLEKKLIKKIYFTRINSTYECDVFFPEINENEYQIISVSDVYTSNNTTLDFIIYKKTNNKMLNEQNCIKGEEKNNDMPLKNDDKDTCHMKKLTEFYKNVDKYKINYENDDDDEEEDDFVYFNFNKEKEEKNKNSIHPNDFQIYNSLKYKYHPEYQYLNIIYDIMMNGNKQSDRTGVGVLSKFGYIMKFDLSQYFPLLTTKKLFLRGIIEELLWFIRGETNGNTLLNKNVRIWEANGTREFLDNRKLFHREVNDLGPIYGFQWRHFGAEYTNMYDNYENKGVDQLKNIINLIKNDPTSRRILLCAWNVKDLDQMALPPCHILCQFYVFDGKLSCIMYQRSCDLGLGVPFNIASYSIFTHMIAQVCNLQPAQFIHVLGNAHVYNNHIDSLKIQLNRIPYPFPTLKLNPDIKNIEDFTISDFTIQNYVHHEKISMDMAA

Cc1nc(N)nc(N)c1-c1ccc(Cl)cc1
Ki [1]: 0.002 µM | IC50 [2]: 60.1 µM

COC(=O)CCCc1nc(N)nc(N)c1-c1ccc(Cl)cc1
IC50 [2]: 22.3 µM

CCc1nc(N)nc(N)c1-c1ccc(OC)cc1
Ki [1]: 0.0009 µM | IC50 [2]: > 25 µM

CCc1nc(N)nc(N)c1-c1ccc(Cl)c(Cl)c1
IC50 [2]: 17.4 µM

Nc1nc(N)c(-c2cccc(Cl)c2)c(CCCc2ccccc2)n1
IC50 [2]: 3 µM

CCc1nc(N)nc(N)c1-c1ccccc1
IC50 [2]: 3.3 µM

Cc1nc(N)nc(N)c1-c1ccccc1
Ki [1]: 0.0109 µM | IC50 [2]: 30.8 µM

Nc1nc(N)c(-c2ccccc2)c(CCCc2ccccc2)n1
IC50 [2]: 2.3 µM

COC(=O)CCCc1nc(N)nc(N)c1-c1ccccc1 [4-(2,6-Diamino-5-phenyl-pyrimidin-4-yl)-butyric acid methyl ester]
IC50 [2]: 31.3 µM

COC(=O)CCCc1nc(N)nc(N)c1-c1cccc(Cl)c1 [4-[2,6-Diamino-5-(3-chloro-phenyl)-pyrimidin-4-yl]-butyric acid methyl ester]
IC50 [2]: 36.3 µM

CCc1nc(N)nc(N)c1-c1ccc(Cl)cc1Cl [5-(2,4-Dichloro-phenyl)-6-ethyl-pyrimidine-2,4-diamine]
Ki [1]: 0.0126 µM | IC50 [2]: 22.5 µM

CCOc1c(Br)cc(-c2c(N)nc(N)nc2CC)cc1Br [5-(3,5-Dibromo-4-ethoxy-phenyl)-6-ethyl-pyrimidine-2,4-diamine]
Ki [1]: 0.007 µM | IC50 [2]: 17.4 µM

COc1ccc(CCCc2nc(N)nc(N)c2-c2cccc(Cl)c2)cc1 [5-(3-Chloro-phenyl)-6-[3-(4-methoxy-phenyl)-propyl]-pyrimidine-2,4-diamine]
IC50 [2]: 2.7 µM

Nc1ncc(-c2cccc(Cl)c2)c(N)n1 [5-(3-Chloro-phenyl)-pyrimidine-2,4-diamine]
Ki [1]: 0.0063 µM | IC50 [2]: 8.8 µM

Nc1nc(N)c(-c2cccc(Cl)c2)c(CCOCCCOc2ccccc2)n1 [5-(3-chlorophenyl)-6-[2-(3-phenoxypropoxy)ethyl]pyrimidine-2,4-diamine]
IC50 [2]: 3.3 µM

CCc1nc(N)nc(N)c1-c1cccc(Cl)c1 [5-(3-chlorophenyl)-6-ethylpyrimidine-2,4-diamine]
IC50 [2]: 1.3 µM

Cc1nc(N)nc(N)c1-c1cccc(Cl)c1 [5-(3-chlorophenyl)-6-methylpyrimidine-2,4-diamine]
IC50 [2]: 4.8 µM

COc1cc(Cc2cnc(N)nc2N)cc(OC)c1OCc1ccccc1 [5-(4-Benzyloxy-3,5-dimethoxy-benzyl)-pyrimidine-2,4-diamine]
Ki [1]: 0.0042 µM | IC50 [2]: 30.1 µM

Nc1nc(N)c(-c2ccc(Cl)cc2)c(CCCc2ccccc2)n1 [5-(4-Chloro-phenyl)-6-(3-phenyl-propyl)-pyrimidine-2,4-diamine]
IC50 [2]: 10.6 µM

CCc1nc(N)nc(N)c1-c1ccc(Br)cc1 [5-(4-bromophenyl)-6-ethylpyrimidine-2,4-diamine]
Ki [1]: 0.0003 µM | IC50 [2]: 25 µM

Nc1ncc(-c2ccc(Cl)cc2)c(N)n1 [5-(4-chlorophenyl)pyrimidine-2,4-diamine]
Ki [1]: 0.0024 µM | IC50 [2]: 26.2 µM

CCc1nc(N)nc(N)c1-c1ccc(C(C)(C)C)cc1 [5-(4-tert-butylphenyl)-6-ethylpyrimidine-2,4-diamine]
Ki [1]: 0.0006 µM | IC50 [2]: 3.9 µM

CCc1nc(N)nc(N)c1-c1ccc2c(c1)OCO2 [5-Benzo[1,3]dioxol-5-yl-6-ethyl-pyrimidine-2,4-diamine]
IC50 [2]: 21.5 µM

CCc1nc(N)nc(N)c1-c1ccc(-c2ccccc2)cc1 [5-Biphenyl-4-yl-6-ethyl-pyrimidine-2,4-diamine]
Ki [1]: 0.188 µM | IC50 [2]: 4.4 µM

Nc1ncc(-c2ccccc2)c(N)n1 [5-Phenyl-pyrimidine-2,4-diamine]
IC50 [2]: 19.4 µM

COc1cc(Cc2cnc(N)nc2N)ccc1OCc1cc(OC)c(OC)c(OC)c1 [5-[3-Methoxy-4-(3,4,5-trimethoxy-benzyloxy)-benzyl]-pyrimidine-2,4-diamine]
Ki [1]: 0.0006 µM | IC50 [2]: 27.8 µM

COc1cc(Cc2cnc(N)nc2N)ccc1OCCCc1ccccc1 [5-[3-Methoxy-4-(3-phenyl-propoxy)-benzyl]-pyrimidine-2,4-diamine]
Ki [1]: 0.0018 µM | IC50 [2]: 11.7 µM

CCc1nc(N)nc(N)c1-c1ccc(OCc2ccc(Cl)cc2Cl)c(OC)c1 [5-[4-(2,4-Dichloro-benzyloxy)-3-methoxy-phenyl]-6-ethyl-pyrimidine-2,4-diamine]
Ki [1]: 0.001 µM | IC50 [2]: > 50 µM

COc1cc(COc2cc(Cc3cnc(N)nc3N)ccc2OCc2ccccc2)cc(OC)c1OC [5-[4-Benzyloxy-3-(3,4,5-trimethoxy-benzyloxy)-benzyl]-pyrimidine-2,4-diamine]
Ki [1]: 0.0121 µM | IC50 [2]: 17.5 µM

Nc1ncc(Cc2ccc(OCCCOc3cc(Cl)c(Cl)cc3Cl)cc2)c(N)n1 [5-{4-[3-(2,4,5-Trichloro-phenoxy)-propoxy]-benzyl}-pyrimidine-2,4-diamine]
Ki [1]: 0.0009 µM | IC50 [2]: 3.5 µM

CCc1nc(N)nc(N)c1-c1ccc(C)cc1 [6-ethyl-5-(4-methylphenyl)pyrimidine-2,4-diamine]
IC50 [2]: 12.7 µM

CCCCCCc1nc(N)nc(N)c1-c1ccccc1 [6-hexyl-5-phenylpyrimidine-2,4-diamine]
IC50 [2]: 1.3 µM

Source: BindingDB's records for doi:10.1021/jm010131q (National Center For Genetic Engineering and Biotechnology …, 2002)
